Measurements reported in ChEMBL document CHEMBL2331206, “Genomics-guided discovery of thailanstatins A, B, and C As pre-mRNA splicing inhibitors and antiproliferative agents from Burkholderia thailandensis MSMB43” (J Nat Prod, 2013).

How the values were obtained:
DU-145 = assay: Antiproliferative activity against human DU145 cells assessed as growth inhibition measured after 48 hrs by MTT assay; assay type: functional; conditions: DU-145, 48 h
Outline: (§1)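 Cells seeded at 10,000 or 15,000 per well, incubated overnight at 37 °C, then exposed to serial three-fold dilutions of compound (10 mM DMSO stocks) for 48 h at 37 °C. MTT added for 4 h at 37 °C, absorbance read at 570 and 690 nm. Viability = 100×(T−T0)/(C−T0) versus vehicle. Triplicate wells; GI50 from log concentration versus normalized viability.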

[1] = Antiproliferative activity against human NCI-H232A cells assessed as growth inhibition measured after 48 hrs by MTT assay; assay type: functional; outline: as §1
[2] = Stability of the compound in phosphate buffer at pH 7.4 at 37 degC by HPLC; assay type: physicochemical
Outline: (§2)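 Compound (10 µL of 10 mM DMSO stock) added to 10 mL phosphate buffer pH 7.4 containing benzoic acid and DMSO, sealed and held at 37 °C. Samples (20 µL) analysed by reverse-phase C18 HPLC at multiple time points; half-life determined from remaining compound.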

HEK293 [3] = assay: Inhibition of Pre-mRNA splicing in human HEK293 cells using biotin-labeled Ad2 pre-mRNA by exonjunction complex (EJC) immunoprecipitation assay
MDA-MB-231 = assay: Antiproliferative activity against human MDA-MB-231 cells assessed as growth inhibition measured after 48 hrs by MTT assay; assay type: functional; conditions: MDA-MB-231, 48 h; outline: as §1
SK-OV-3 = assay: Antiproliferative activity against human SKOV3 cells assessed as growth inhibition measured after 48 hrs by MTT assay; assay type: functional; conditions: SK-OV-3, 48 h; outline: as §1
[4] = Stability of the compound in phosphate buffer assessed as compound remaining after 8 to 78 hrs at pH 7.4 at 37 degC by HPLC; assay type: physicochemical; outline: as §2
HEK293 [5] = assay: Inhibition of Pre-mRNA splicing in human HEK293 cells using p32-labeled CDC14-15 pre-mRNA by exonjunction complex (EJC) immunoprecipitation assay; assay type: functional, cell-based
[6] = Stability of the compound in phosphate buffer at pH 7 at 37 degC by HPLC; assay type: physicochemical

| SMILES | GI50 (DU-145) [nM] | GI50 [1] [nM] | half-life [2] [min] | IC50 (HEK293 [3]) [µM] | GI50 (MDA-MB-231) [nM] | GI50 (SK-OV-3) [nM] | Stability [4] [%] | inhibition (HEK293 [5]) | half-life [6] [min] |
| --- | --- | --- | --- | --- | --- | --- | --- | --- | --- |
| CC(/C=C/[C@H]1O[C@H](CC(=O)O)C[C@@](O)(CCl)[C@@H]1O)=C\C[C@@H]1O[C@H](C)[C@H](NC(=O)/C=C\[C@H](C)OC(=O)C(C)C)C[C@@H]1C [THAILANSTATIN C] | 2.98 | 3.67 | 1500 | 6.84 | 8.82 | 5.57 |  |  |  |
| CC(=O)O[C@@H](C)/C=C\C(=O)N[C@@H]1C[C@H](C)[C@H](C/C=C(C)/C=C/[C@H]2O[C@H](CC(=O)O)C[C@@](O)(CCl)[C@@H]2O)O[C@@H]1C [THAILANSTATIN B] | 3 | 2.5 | 1140 | 6.18 | 6.22 | 4.94 |  |  |  |
| CC(=O)O[C@@H](C)/C=C\C(=O)N[C@@H]1C[C@H](C)[C@H](C/C=C(C)/C=C/[C@H]2O[C@H](CC(=O)O)C[C@@]3(CO3)[C@@H]2O)O[C@@H]1C [THAILANSTATIN A] | 1.11 | 2.26 | > 4680 | 0.65 | 2.58 | 2.69 | 65 |  |  |
| CC(=O)O[C@@H](C)/C=C\C(=O)N[C@@H]1C[C@H](C)[C@H](C/C=C(C)/C=C/[C@H]2O[C@](C)(O)C[C@@]3(CO3)[C@@H]2O)O[C@@H]1C | 1.05 | 1.94 | 480 | 0.58 | 2.1 | 1.06 | 38 | Dose-dependent effect | 240 |
